Measurements as given in ChEMBL document CHEMBL3414569, “Amino acid modified xanthone derivatives: novel, highly promising membrane-active antimicrobials for multidrug-resistant Gram-positive bacterial infections” (J Med Chem, 2015).
Converted amounts (≈) assume the structure as drawn.

Columns and labels:
[1] = Induction of hemolysis in New Zealand white rabbit RBC after 1 hr; format: cell-based, Oryctolagus cuniculus, Erythrocyte; conditions: New Zealand white, red blood cells (RBC)
Summary of the method: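 Fresh red blood cells isolated from New Zealand white rabbits. Lysis measured over a compound concentration series; HC50 taken as the concentration lysing 50% of RBCs.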

[2] = Selectivity index, ratio of HC50 for induction of hemolysis in New Zealand white rabbit RBC to MIC for Staphylococcus aureus DM21455
[3] = test system: Staphylococcus aureus; assay: Antimicrobial activity against Staphylococcus aureus ATCC 29213 infected in mouse cornea infection model assessed as reduction in viable bacterial count at 0.02% solution applied topically 5 times/day dosed 1 day after infection relative to control; format: functional
Summary of the method: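 Mouse cornea given three superficial 1 mm scratches on one eye under ketamine/xylazine, then 10 μL of S. aureus ATCC 29213 suspension (1 × 10^8 CFU/mL in USP phosphate buffer) applied topically. Treated topically 5 times/day from day 1 postinfection; PBS negative control; 4 mice/group killed on days 1, 2 and 3. Corneas homogenized in 0.9% NaCl with 0.25% BSA, plated in duplicate on TSA (48 h, 35 °C); log10 CFU/cornea.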

[4] = test system: Staphylococcus aureus; assay: Antimicrobial activity against methicillin resistant Staphylococcus aureus DM21455 by broth macrodilution method; format: functional
Summary of the method: (§1)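 Broth macrodilution MIC in Mueller Hinton broth following CLSI guidelines. Inoculum was prepared by direct colony suspension from an 18−20 h tryptic soy agar plate.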

[5] = test system: Staphylococcus aureus; assay: Antimicrobial activity against methicillin resistant Staphylococcus aureus DM09809R by broth macrodilution method; format: functional; summary of the method: as §1
[6] = Selectivity index, ratio of HC50 for induction of hemolysis in New Zealand white rabbit RBC to MIC for Staphylococcus aureus DM09809R
[7] = Selectivity index, ratio of HC50 for induction of hemolysis in New Zealand white rabbit RBC to MIC for Bacillus cereus ATCC 11778
[8] = test system: Bacillus cereus; assay: Antimicrobial activity against Bacillus cereus ATCC 11778 by broth macrodilution method; format: functional
Summary of the method: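 CLSI broth macrodilution in Mueller Hinton broth. Inoculum was made by direct colony suspension from colonies on an 18−20 h tryptic soy agar plate. The value is the MIC.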

[9] = test system: Staphylococcus aureus; assay: Antimicrobial activity against Staphylococcus aureus DM4001 by broth macrodilution method; format: functional; summary of the method: as §1
[10] = Selectivity index, ratio of HC50 for induction of hemolysis in New Zealand white rabbit RBC to MIC for Staphylococcus aureus DM4001

CCN(CC)CCCCOc1cc2oc3cc(OCCCCN(CC)CC)c(OC)c(CC=C(C)C)c3c(=O)c2c(O)c1CC=C(C)C
HC50 at 1 h [1]: 20 µg/mL | Selectivity Index [2]: 7 | Ratio [3]: <1 | MIC [4]: 0.5 µg/mL (≈ 0.752 µM) | MIC [5]: 2 µg/mL (≈ 3.01 µM) | Selectivity Index [6]: 7 | Selectivity Index [7]: 7 | MIC [8]: 3 µg/mL (≈ 4.51 µM) | MIC [9]: 2 µg/mL (≈ 3.01 µM) | Selectivity Index [10]: 7
